Several values for one entry are separate records, joined by “and”; a condition that tells them apart may be missing. Equal entries are not always repeated.
How the values were obtained:
[1] = target: Integrin alpha-IIb/beta-3 (Homo sapiens, UniProt P05106+P08514); assay: Inhibition of binding to purified integrin alphaIIb-beta3 of human platelets
Canis familiaris [2] = assay: Ex vivo inhibition of platelet aggregation in canine whole blood/collagen at a dose of 0.3 mg/kg after i.v. administration; range is 90-100; assay type: functional; settings: Canis lupus familiaris, route intravenous
In short: (§1)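 Conscious dogs dosed either by intravenous bolus or by short intraduodenal infusion through a catheter, at 0.3–3 mg/kg. Blood was drawn serially for up to 390 min. Platelet aggregation was measured ex vivo in collagen-stimulated canine whole blood. The readouts were maximal % inhibition, time to maximal inhibition, duration of maximal inhibition, and % inhibition at 390 min.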

Canis familiaris [3] = species on record: Canis familiaris; assay: Time required for maximal inhibition of platelet aggregation in canine; assay type: functional, Canis lupus familiaris; in short: as §1
Canis familiaris [4] = assay: Ex vivo inhibition of platelet aggregation in canine whole blood/collagen at a dose of 0.3 mg/kg after i.d. administration at 390 min; assay type: functional; settings: Canis lupus familiaris, 6.5 h, route intraduodenal; in short: as §1
Canis familiaris [5] = assay: Ex vivo inhibition of platelet aggregation in canine whole blood/collagen at a dose of 0.3 mg/kg after i.v. administration at 390 min; assay type: functional; settings: Canis lupus familiaris, 6.5 h, route intravenous; in short: as §1
Canis familiaris [6] = species on record: Canis familiaris; assay: Duration for maximal inhibition of platelet aggregation in canine; assay type: functional, Canis lupus familiaris; in short: as §1
Canis familiaris [7] = assay: Ex vivo inhibition of platelet aggregation in canine whole blood/collagen at a dose of 3 mg/kg after i.d. administration; range is 90-100; assay type: functional; settings: Canis lupus familiaris, route intraduodenal; in short: as §1
Homo sapiens = species on record: Homo sapiens; assay: In vitro Inhibitory activity against patelet aggregation in human platelet-rich plasma induced by ADP; assay type: functional
Canis familiaris [8] = assay: Ex vivo inhibition of platelet aggregation in canine whole blood/collagen at a dose of 0.3 mg/kg after i.d. administration; […]; assay type: functional; settings: Canis lupus familiaris, route intraduodenal; in short: as §1

Chain of Integrin alpha-IIb/beta-3 (P05106 27-788 limits assumed): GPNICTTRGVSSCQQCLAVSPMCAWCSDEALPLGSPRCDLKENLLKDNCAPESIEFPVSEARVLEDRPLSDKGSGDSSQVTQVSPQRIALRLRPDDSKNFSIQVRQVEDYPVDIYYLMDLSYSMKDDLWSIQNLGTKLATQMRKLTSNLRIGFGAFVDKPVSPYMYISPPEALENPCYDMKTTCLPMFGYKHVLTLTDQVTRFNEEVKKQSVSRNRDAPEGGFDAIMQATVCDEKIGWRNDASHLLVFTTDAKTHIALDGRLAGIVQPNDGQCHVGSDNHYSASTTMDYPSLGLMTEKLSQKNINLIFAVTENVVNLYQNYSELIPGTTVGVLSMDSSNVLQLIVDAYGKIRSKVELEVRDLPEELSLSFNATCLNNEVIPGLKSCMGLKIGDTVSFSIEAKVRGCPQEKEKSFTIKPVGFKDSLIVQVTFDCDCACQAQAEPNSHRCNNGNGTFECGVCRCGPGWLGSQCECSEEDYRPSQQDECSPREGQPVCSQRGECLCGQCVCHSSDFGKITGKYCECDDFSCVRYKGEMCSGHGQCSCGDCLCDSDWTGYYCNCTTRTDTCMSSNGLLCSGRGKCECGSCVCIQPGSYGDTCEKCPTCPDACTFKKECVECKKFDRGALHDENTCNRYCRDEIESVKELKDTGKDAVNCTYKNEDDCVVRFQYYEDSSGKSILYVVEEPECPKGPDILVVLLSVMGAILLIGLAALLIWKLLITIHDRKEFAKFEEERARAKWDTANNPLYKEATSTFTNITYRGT
Chain of Integrin alpha-IIb/beta-3 (P08514 32-887 limits assumed): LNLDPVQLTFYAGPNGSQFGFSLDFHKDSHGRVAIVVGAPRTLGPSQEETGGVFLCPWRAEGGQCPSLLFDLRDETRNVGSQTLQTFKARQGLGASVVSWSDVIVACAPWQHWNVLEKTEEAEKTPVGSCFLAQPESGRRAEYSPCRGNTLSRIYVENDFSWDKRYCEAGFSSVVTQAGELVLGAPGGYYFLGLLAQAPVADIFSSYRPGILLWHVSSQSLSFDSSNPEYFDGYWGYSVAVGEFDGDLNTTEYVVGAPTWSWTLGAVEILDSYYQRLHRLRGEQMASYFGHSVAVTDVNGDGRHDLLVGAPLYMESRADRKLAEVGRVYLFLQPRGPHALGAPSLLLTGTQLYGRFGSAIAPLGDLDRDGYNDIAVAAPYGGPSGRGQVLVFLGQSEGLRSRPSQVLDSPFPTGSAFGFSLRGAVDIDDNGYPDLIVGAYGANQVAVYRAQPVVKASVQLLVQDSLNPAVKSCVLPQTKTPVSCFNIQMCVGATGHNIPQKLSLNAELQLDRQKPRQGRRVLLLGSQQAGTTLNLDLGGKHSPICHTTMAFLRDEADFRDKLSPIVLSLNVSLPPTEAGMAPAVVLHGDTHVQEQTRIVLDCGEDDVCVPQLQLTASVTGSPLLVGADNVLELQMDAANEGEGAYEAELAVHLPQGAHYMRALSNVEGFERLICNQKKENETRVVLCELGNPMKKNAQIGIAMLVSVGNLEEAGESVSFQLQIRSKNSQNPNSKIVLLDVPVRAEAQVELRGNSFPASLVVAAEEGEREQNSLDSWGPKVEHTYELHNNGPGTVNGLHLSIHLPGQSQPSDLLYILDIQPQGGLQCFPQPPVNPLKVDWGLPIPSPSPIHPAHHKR
Chain of Integrin alpha-IIb/beta-3 (P08514 891-1039 limits assumed): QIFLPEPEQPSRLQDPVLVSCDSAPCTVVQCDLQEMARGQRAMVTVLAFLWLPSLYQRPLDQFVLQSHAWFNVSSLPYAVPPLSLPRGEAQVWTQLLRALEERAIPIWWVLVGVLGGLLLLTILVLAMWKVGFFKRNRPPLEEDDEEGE

| SMILES | Ki [1] [µM] | IC50 (Homo sapiens) [µM] | further results |
| --- | --- | --- | --- |
| CN1Cc2cc(C(=O)N3CCC(C4CCNCC4)CC3)ccc2NC(CC(=O)O)C1=O (configuration not stated) | 0.004 | 0.106 | inhibition in vivo at 0.3 mg/kg (Canis familiaris [2]): 90%; Time (Canis familiaris [3]): 5 min and 10 min; inhibition in vivo at 0.3 mg/kg (Canis familiaris [4]): 60%; inhibition in vivo at 0.3 mg/kg (Canis familiaris [5]): 50%; Duration (Canis familiaris [6]): 240 min; inhibition in vivo at 3 mg/kg (Canis familiaris [7]): 90% |
| O=C(O)CC1Nc2ccc(C(=O)N3CCC(C4CCNCC4)CC3)cc2CN(CCc2ccccc2)C1=O (configuration not stated) | 0.0015 | 0.02 | inhibition in vivo at 0.3 mg/kg (Canis familiaris [2]): 90%; Time (Canis familiaris [3]): 10 min and 30 min; inhibition in vivo at 0.3 mg/kg (Canis familiaris [8]): 70%; Duration (Canis familiaris [6]): 140 min |
| CN1C(=O)c2ccccc2SSc2ccccc2NC(=O)[C@H](CC(=O)O)NC(=O)CNC(=O)[C@@H]1CCCN=C(N)N [SKF-107260] |  | 0.057 |  |

Further lines, with some results ahead:

| Ki [1] [µM] | IC50 (Homo sapiens) [µM] | SMILES | further results |
| --- | --- | --- | --- |
| 0.008 | 0.06 | CN(CCCC1CCNCC1)C(=O)c1ccc2c(c1)CN(CCc1ccccc1)C(=O)C(CC(=O)O)N2 (configuration not stated) |  |
| 0.0028 |  | N=C(N)c1ccc(NC(=O)c2ccc3c(c2)NC(CC(=O)O)C(=O)N(CCc2ccccc2)C3)cc1 (configuration not stated) |  |
| 0.026 | 0.38 | N=C(N)c1cccc(NC(=O)c2ccc3c(c2)CN(CCc2ccccc2)C(=O)C(CC(=O)O)N3)c1 (configuration not stated) |  |
| 0.0016 | 0.065 | CN(C(=O)c1ccc2c(c1)NC(CC(=O)O)C(=O)N(CCc1ccccc1)C2)c1ccc(C(=N)N)cc1 (configuration not stated) |  |

Reference: ChEMBL document CHEMBL1129030, “Potent, selective, orally active 3-oxo-1,4-benzodiazepine GPIIb/IIIa integrin antagonists” (J Med Chem, 1996)
